In ChEMBL document CHEMBL2434825, “2-Heteroarylimino-5-arylidene-4-thiazolidinones as a new class of non-nucleoside inhibitors of HCV NS5B polymerase” (Eur J Med Chem, 2013):
The source made the active and inactive calls. The rule behind the calls is not given here.

Assays:
[1] = system: Hepatitis C virus; assay: Antiviral activity against Hepatitis C virus subtype 1b infected in human HuH7 cells assessed as inhibition of viral RNA replication at 100 uM after 42 hrs by […] assay relative to control; type: functional, Hepacivirus hominis; conditions: genotype 1b; for inhibition at 100 µM: Huh-7, 42 h; for inhibition: Hepacivirus hominis, Huh-7
Outline: (§1)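 Replicon reporter cells (Huh7/Rep-Feo1b for 1b; Huh7.5-FGR-JC1-Rluc2A for 2a) kept in DMEM, 10% FCS, 0.5 mg/mL G418, 37 °C, 5% CO2. Seeded 1 × 10^4 cells/well, treated 8 h later with 100 μM compound or DMSO for 42 h. Luciferase signal read as percent of DMSO controls. Viability by MTS assay in parental Huh7.5 cells. Average of two independent experiments in duplicate.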

[2] = Cytotoxicity against BHK cells transfected with HCV NS5B RdRp assessed as cell viability at 100 uM after 42 hrs by luciferase reporter gene assay; type: cell-based, Mesocricetus auratus; conditions: hamster, read-out: Activity
Outline: (§2)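 BHK cells stably carrying NS5B plus bicistronic (+)FLuc-(−)UTR-RLuc reporter, grown in DMEM, 10% FBS, 1 mg/mL G418, blasticidin. Seeded 1 × 10^4 cells/well, given 100 μM compound 8 h later, lysed 42 h post-treatment, dual luciferase read. Viability taken as firefly luciferase relative to DMSO controls. NS5B activity taken as percent reduction in RLuc/FLuc ratio versus DMSO. Two independent experiments in duplicate.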

[3] = Inhibition of HCV NS5B RdRp activity transfected in BHK cells at 100 uM after 42 hrs by dual-glo luciferase reporter gene assay relative to control; type: cell-based; conditions: Hepacivirus hominis; outline: as §2
[4] = system: Hepatitis C virus; assay: Antiviral activity against Hepatitis C virus subtype 2a infected in human Huh7.5 cells assessed as inhibition of viral RNA replication at 100 uM after 42 hrs by […] assay relative to control; type: functional, Hepacivirus hominis; conditions: genotype 2a; for inhibition at 100 µM: Huh-7, 42 h; for inhibition: Hepacivirus hominis, Huh-7; outline: as §1
[5] = system: Hepacivirus hominis; assay: Inhibition of HCV NS5BCdelta21 RdRp activity at 100 uM after 1 hr by liquid scintillation counting analysis in presence of [alpha-32P]UTP relative to control
Outline: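 Template 0.25 μM polyrA/U12, with 25 μM UTP plus [α-32P]UTP. Inhibitor at 100 μM, 1 h, 30 °C. Stopped with cold 5% TCA/0.5 mM pyrophosphate, product filter-captured and counted by scintillation. Background-subtracted, relative to DMSO (100%). At least two independent experiments in duplicate.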

[6] = Cytotoxicity against human Huh7.5 cells assessed as cell viability at 100 uM after 42 hrs by MTS assay; type: cell-based, Huh-7; conditions: read-out: Activity
[7] = Inhibition of HCV NS5BCdelta21 RdRp activity after 1 hr by liquid scintillation counting analysis in presence of [alpha-32P]UTP; parameters: species or system Hepacivirus hominis
Outline: (§3)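 NS5BCΔ21 (300 ng) was incubated 1 h at 30 °C with 0.25 μM polyrA/U12, 25 μM UTP plus [α-32P]UTP and 1.0 mM MnCl2 in 20 mM Tris-HCl pH 7.0 with NaCl, Na glutamate, DTT, BSA, Tween-20, glycerol and RNase inhibitor. Reactions were stopped with cold 5% TCA/pyrophosphate, captured on GF-B filters and scintillation-counted versus a background-subtracted DMSO control. Screening used 100 μM; IC50 came from 8–12-point curves, duplicate, two experiments.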

[8] = Selectivity ratio for Hepatitis C virus subtype 2a infected in human Huh7.5 cells over Hepatitis C virus subtype 1b infected in human HuH7 cells; type: functional, Huh-7
[9] = Inhibition of HCV NS5B RdRp activity; parameters: species or system Hepacivirus hominis; outline: as §3
[10] = Inhibition of 6xHis-tagged HCV NS5B RdRp activity; parameters: species or system Hepacivirus hominis; outline: as §3

## O=C1N/C(=N\c2nnc(-c3ccc(F)cc3)s2)S/C1=C\c1ccc([N+](=O)[O-])cc1
[1]
  inhibition at 100 µM: 51.2%
[2]
  viability at 42 h, 100 µM: 14.6%
[3]
  inhibition: 7%
[4]
  inhibition at 100 µM: 50.4%
[5]
  inhibition: 24.1%
[6]
  viability at 42 h, 100 µM: 13.9%

## O=C1N/C(=N\c2nnc(-c3ccc(Cl)cc3)s2)S/C1=C\c1ccccc1Cl
[7]
  IC50: 33.8 µM
[1]
  inhibition: inactive
[2]
  viability at 42 h, 100 µM: 0%
[3]
  inhibition: inactive
[4]
  inhibition: inactive
[5]
  inhibition: 73.6%
[6]
  viability at 42 h, 100 µM: 0%

## O=C1N/C(=N\c2nnc(-c3ccc(Cl)cc3)s2)S/C1=C\c1c(F)cccc1Cl
[7]
  IC50: 45.3 µM
[1]
  inhibition: inactive
[2]
  viability at 42 h, 100 µM: 0%
[3]
  inhibition: inactive
[4]
  inhibition: inactive
[5]
  inhibition: 60.3%
[6]
  viability at 42 h, 100 µM: 0%

## O=C1N/C(=N\c2nnc(-c3ccc(F)cc3)s2)S/C1=C\c1cccc(F)c1
[7]
  IC50: 34.6 µM
[1]
  inhibition at 100 µM: 95.5%
[2]
  viability at 42 h, 100 µM: 55.1%
[3]
  inhibition: 85.9%
[4]
  inhibition at 100 µM: 98%
[5]
  inhibition: 72%
[6]
  viability at 42 h, 100 µM: 59.7%

## O=C1N/C(=N\c2nnc(-c3ccc(Cl)cc3)s2)S/C1=C\c1ccc([N+](=O)[O-])cc1
[5]
  inhibition: 33%

## O=C1CS/C(=N/c2nnc(-c3ccc(F)cc3)s2)N1
[7]
  IC50: 38.6 µM
[1]
  inhibition at 100 µM: 70%
[3]
  inhibition: 57.9%
[4]
  inhibition at 100 µM: 72.8%
[5]
  inhibition: 76.1%
[6]
  viability at 42 h, 100 µM: 14%

## O=C1N/C(=N\c2nnc(-c3ccc(F)cc3)s2)S/C1=C\c1ccccc1F
[7]
  IC50: 51.1 µM
[1]
  inhibition at 100 µM: 97.4%
[2]
  viability at 42 h, 100 µM: 55.7%
[3]
  inhibition: 11%
[4]
  inhibition at 100 µM: 96.1%
[5]
  inhibition: 62.4%
[6]
  viability at 42 h, 100 µM: 59.9%

## O=C1N/C(=N\c2nnc(-c3ccc(F)cc3)s2)S/C1=C\c1ccc(Cl)cc1Cl
[8]
  Selectivity ratio: 1.6
[1]
  inhibition at 100 µM: 29.4%
[2]
  viability at 42 h, 100 µM: 0%
[3]
  inhibition: inactive
[4]
  inhibition at 100 µM: 54.7%
[5]
  inhibition: 11.5%
[6]
  viability at 42 h, 100 µM: 4.2%

## O=C(CCl)Nc1nnc(-c2ccc(Cl)cc2)s1
[2]
  viability at 42 h, 100 µM: 98.9%
[5]
  inhibition: 20%
[6]
  viability at 42 h, 100 µM: 81.9%

## O=C1N/C(=N\c2nnc(-c3ccc(Cl)cc3)s2)S/C1=C\c1c(Cl)cccc1Cl
[7]
  IC50: 5.6 µM
[1]
  inhibition at 100 µM: 98.5%
[2]
  viability at 42 h, 100 µM: 94.9%
[4]
  inhibition at 100 µM: 98.1%
[5]
  inhibition: 82%
[6]
  viability at 42 h, 100 µM: 76%

## O=C(NN1C(=O)CSC1c1ccccc1F)c1cc(-c2ccc(F)cc2F)ccc1O (stereo not drawn)
[9]
  IC50: 48 µM

## O=C1/C(=C/c2ccc(Br)cc2)SC(=S)N1NS(=O)(=O)c1ccccc1
[10]
  IC50: 440 nM

## Nc1nnc(-c2ccc(F)cc2)s1
[1]
  inhibition at 100 µM: 46.8%
[3]
  inhibition: 9.4%
[4]
  inhibition at 100 µM: 52.4%
[5]
  inhibition: 15.4%
[6]
  viability at 42 h, 100 µM: 18.6%

## COc1cccc(OC)c1/C=C1\S/C(=N/c2nnc(-c3ccc(Cl)cc3)s2)NC1=O
[1]
  inhibition at 100 µM: 97.7%
[2]
  viability at 42 h, 100 µM: 87.4%
[4]
  inhibition at 100 µM: 98.9%
[5]
  inhibition: 24.1%
[6]
  viability at 42 h, 100 µM: 80.4%

## O=C1N/C(=N\c2nnc(-c3ccc(Cl)cc3)s2)S/C1=C\c1cccc(F)c1
[7]
  IC50: 48.2 µM
[1]
  inhibition at 100 µM: 92.8%
[2]
  viability at 42 h, 100 µM: 58.1%
[3]
  inhibition: 63.1%
[4]
  inhibition at 100 µM: 95.6%
[5]
  inhibition: 65.5%
[6]
  viability at 42 h, 100 µM: 60.3%

## O=C1N/C(=N\c2nnc(-c3ccc(Cl)cc3)s2)S/C1=C\c1ccccc1F
[7]
  IC50: 56.2 µM
[1]
  inhibition at 100 µM: 96.4%
[2]
  viability at 42 h, 100 µM: 12.8%
[3]
  inhibition: 65.6%
[4]
  inhibition at 100 µM: 98.5%
[5]
  inhibition: 56.2%
[6]
  viability at 42 h, 100 µM: 13.1%

## O=C1N/C(=N\c2nnc(-c3ccc(F)cc3)s2)S/C1=C\c1c(F)cccc1Cl
[1]
  inhibition at 100 µM: 99.4%
[2]
  viability at 42 h, 100 µM: 89.8%
[4]
  inhibition at 100 µM: 98.5%
[5]
  inhibition: 28.1%
[6]
  viability at 42 h, 100 µM: 74.6%

## O=C1N/C(=N\c2nnc(-c3ccc(Cl)cc3)s2)S/C1=C\c1ccc(Cl)cc1Cl
[1]
  inhibition: inactive
[2]
  viability at 42 h, 100 µM: 0%
[3]
  inhibition: inactive
[4]
  inhibition: inactive
[5]
  inhibition: 25.7%
[6]
  viability at 42 h, 100 µM: 0%

## O=C(CCl)Nc1nnc(-c2ccc(F)cc2)s1
[2]
  viability at 42 h, 100 µM: 98.3%
[5]
  inhibition: 16%
[6]
  viability at 42 h, 100 µM: 84.8%

## O=C1N/C(=N\c2nnc(-c3ccc(F)cc3)s2)S/C1=C\c1c(Cl)cccc1Cl
[7]
  IC50: 19.8 µM
[1]
  inhibition at 100 µM: 98.8%
[2]
  viability at 42 h, 100 µM: 72.2%
[3]
  inhibition: 13.6%
[4]
  inhibition at 100 µM: 98.9%
[5]
  inhibition: 74.1%
[6]
  viability at 42 h, 100 µM: 73.2%

## COc1cccc(OC)c1/C=C1\S/C(=N/c2nnc(-c3ccc(F)cc3)s2)NC1=O
[1]
  inhibition at 100 µM: 87.7%
[2]
  viability at 42 h, 100 µM: 73.7%
[3]
  inhibition: inactive
[4]
  inhibition at 100 µM: 93.2%
[5]
  inhibition: 19.7%
[6]
  viability at 42 h, 100 µM: 63%

## O=C1N/C(=N\c2nnc(-c3ccc(Cl)cc3)s2)S/C1=C\c1ccc(F)cc1
[1]
  inhibition at 100 µM: 82.2%
[2]
  viability at 42 h, 100 µM: 73.1%
[3]
  inhibition: inactive
[4]
  inhibition at 100 µM: 94.9%
[5]
  inhibition: 25%
[6]
  viability at 42 h, 100 µM: 64.2%

## O=C1CS/C(=N/c2nnc(-c3ccc(Cl)cc3)s2)N1
[7]
  IC50: 42.5 µM
[8]
  Selectivity ratio: 1.6
[1]
  inhibition at 100 µM: 54.1%
[2]
  viability at 42 h, 100 µM: 15.2%
[3]
  inhibition: 65.7%
[4]
  inhibition at 100 µM: 89.8%
[5]
  inhibition: 74.4%
[6]
  viability at 42 h, 100 µM: 13.3%

## O=C1N/C(=N\c2nnc(-c3ccc(F)cc3)s2)S/C1=C\c1ccccc1Cl
[7]
  IC50: 64.9 µM
[1]
  inhibition at 100 µM: 98%
[2]
  viability at 42 h, 100 µM: 11.4%
[3]
  inhibition: 61%
[4]
  inhibition at 100 µM: 95.3%
[5]
  inhibition: 53.9%
[6]
  viability at 42 h, 100 µM: 15.6%

## Nc1nnc(-c2ccc(Cl)cc2)s1
[8]
  Selectivity ratio: 1.6
[1]
  inhibition at 100 µM: 37.4%
[2]
  viability at 42 h, 100 µM: 28.6%
[3]
  inhibition: inactive
[4]
  inhibition at 100 µM: 72.8%
[5]
  inhibition: 16.8%
[6]
  viability at 42 h, 100 µM: 32.4%
